Experiments:
[1] = target: T1, Casein kinase II (Homo sapiens) (UniProt P67870+P68400+P19784); assay: Residual activity of human CK2 at 30 uM; format: protein-complex assay
[2] = target: Cyclin-dependent kinase 5 (Homo sapiens) (UniProt Q00535); assay: Residual activity of CDK5 at 10 uM in presence of 100 uM ATP relative to control
Casein kinase II [3] = target: T2, Casein kinase II (Homo sapiens, UniProt P19784+P67870+P68400); assay: Inhibition of human CK2; format: protein-complex assay
[4] = target: T1, Casein kinase II (Homo sapiens); assay: Residual activity of CK2 at 10 uM in presence of 100 uM ATP relative to control; format: protein-complex assay
[5] = target: Tyrosine-protein kinase Lck (Homo sapiens) (UniProt P06239); assay: Residual activity of p56LCK at 10 uM in presence of 100 uM ATP relative to control
Sequence of Tyrosine-protein kinase Lck (Homo sapiens) (P06239 2-509 limits assumed): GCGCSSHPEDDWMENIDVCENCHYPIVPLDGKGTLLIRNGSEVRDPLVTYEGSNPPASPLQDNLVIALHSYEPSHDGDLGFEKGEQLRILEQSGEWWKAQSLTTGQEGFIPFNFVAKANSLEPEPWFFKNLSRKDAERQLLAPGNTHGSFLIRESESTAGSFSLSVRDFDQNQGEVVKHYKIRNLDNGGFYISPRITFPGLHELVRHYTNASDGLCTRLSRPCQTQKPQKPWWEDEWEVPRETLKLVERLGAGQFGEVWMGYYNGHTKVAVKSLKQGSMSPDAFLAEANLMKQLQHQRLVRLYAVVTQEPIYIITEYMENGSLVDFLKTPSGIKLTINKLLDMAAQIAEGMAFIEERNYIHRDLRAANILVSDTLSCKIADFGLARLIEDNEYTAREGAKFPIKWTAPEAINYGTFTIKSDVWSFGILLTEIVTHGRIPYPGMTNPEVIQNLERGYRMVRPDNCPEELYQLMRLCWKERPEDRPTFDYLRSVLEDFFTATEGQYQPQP

[6] = target: Mitogen-activated protein kinase 10 (Homo sapiens) (UniProt P53779); assay: Residual activity of JNK3 at 10 uM in presence of 100 uM ATP relative to control
[7] = target: Dual specificity tyrosine-phosphorylation-regulated kinase 1A (Homo sapiens) (UniProt Q13627); assay: Residual activity of DYRK1a at 10 uM in presence of 100 uM ATP relative to control
[8] = target: Rho-associated protein kinase 1 (Homo sapiens) (UniProt Q13464); assay: Residual activity of ROCK1 at 10 uM in presence of 100 uM ATP relative to control
Sequence of Rho-associated protein kinase 1 (Homo sapiens) (Q13464 2-1354 limits assumed): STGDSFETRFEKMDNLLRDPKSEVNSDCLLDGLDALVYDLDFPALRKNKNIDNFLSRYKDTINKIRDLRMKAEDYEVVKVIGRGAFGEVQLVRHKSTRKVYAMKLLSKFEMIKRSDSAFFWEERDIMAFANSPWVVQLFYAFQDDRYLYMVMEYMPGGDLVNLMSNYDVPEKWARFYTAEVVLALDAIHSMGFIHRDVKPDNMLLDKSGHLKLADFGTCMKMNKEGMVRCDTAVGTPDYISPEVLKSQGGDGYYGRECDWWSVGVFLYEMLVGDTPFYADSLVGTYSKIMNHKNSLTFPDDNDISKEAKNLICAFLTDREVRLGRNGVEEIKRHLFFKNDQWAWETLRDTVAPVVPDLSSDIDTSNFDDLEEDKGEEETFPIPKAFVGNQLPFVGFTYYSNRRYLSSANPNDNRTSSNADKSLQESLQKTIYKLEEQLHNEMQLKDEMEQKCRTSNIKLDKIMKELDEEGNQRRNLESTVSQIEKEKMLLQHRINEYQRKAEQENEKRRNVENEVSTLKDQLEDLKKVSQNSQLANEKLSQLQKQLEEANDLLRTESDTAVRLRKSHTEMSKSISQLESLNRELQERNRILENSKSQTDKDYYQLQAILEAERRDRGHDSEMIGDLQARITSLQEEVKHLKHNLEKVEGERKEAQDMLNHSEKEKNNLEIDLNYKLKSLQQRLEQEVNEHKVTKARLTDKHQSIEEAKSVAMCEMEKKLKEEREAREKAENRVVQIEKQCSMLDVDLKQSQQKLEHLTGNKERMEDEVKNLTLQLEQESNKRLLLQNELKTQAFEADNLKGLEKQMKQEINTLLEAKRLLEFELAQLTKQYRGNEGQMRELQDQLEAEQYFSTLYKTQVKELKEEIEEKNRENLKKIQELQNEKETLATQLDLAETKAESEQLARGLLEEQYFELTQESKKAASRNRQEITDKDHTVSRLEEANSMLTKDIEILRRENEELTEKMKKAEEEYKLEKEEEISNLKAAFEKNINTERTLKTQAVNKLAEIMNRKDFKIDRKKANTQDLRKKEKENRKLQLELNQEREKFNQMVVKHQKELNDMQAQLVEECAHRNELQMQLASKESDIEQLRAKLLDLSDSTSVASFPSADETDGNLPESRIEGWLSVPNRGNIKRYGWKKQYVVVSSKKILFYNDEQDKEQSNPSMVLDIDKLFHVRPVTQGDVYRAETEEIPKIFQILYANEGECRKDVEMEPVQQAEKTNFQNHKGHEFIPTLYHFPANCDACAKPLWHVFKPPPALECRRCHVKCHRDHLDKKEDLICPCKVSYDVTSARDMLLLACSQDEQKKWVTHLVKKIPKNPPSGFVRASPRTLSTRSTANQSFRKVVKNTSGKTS

Casein kinase II [9] = target: T2, Casein kinase II; assay: Binding affinity to human CK2 in presence of ATP; format: protein-complex assay
In short: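 Ki obtained from Lineweaver-Burk plots of CK2 activity measured at varied ATP and inhibitor concentrations (inhibitor 0 to 0.5 µM). Activity was read by the radiometric phosphocellulose peptide assay.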

[10] = target: Ribosomal protein S6 kinase alpha-5 (Homo sapiens) (UniProt O75582); assay: Residual activity of MSK1 at 10 uM in presence of 100 uM ATP relative to control
Sequence of Ribosomal protein S6 kinase alpha-5 (Homo sapiens) (O75582 whole entry, looked up): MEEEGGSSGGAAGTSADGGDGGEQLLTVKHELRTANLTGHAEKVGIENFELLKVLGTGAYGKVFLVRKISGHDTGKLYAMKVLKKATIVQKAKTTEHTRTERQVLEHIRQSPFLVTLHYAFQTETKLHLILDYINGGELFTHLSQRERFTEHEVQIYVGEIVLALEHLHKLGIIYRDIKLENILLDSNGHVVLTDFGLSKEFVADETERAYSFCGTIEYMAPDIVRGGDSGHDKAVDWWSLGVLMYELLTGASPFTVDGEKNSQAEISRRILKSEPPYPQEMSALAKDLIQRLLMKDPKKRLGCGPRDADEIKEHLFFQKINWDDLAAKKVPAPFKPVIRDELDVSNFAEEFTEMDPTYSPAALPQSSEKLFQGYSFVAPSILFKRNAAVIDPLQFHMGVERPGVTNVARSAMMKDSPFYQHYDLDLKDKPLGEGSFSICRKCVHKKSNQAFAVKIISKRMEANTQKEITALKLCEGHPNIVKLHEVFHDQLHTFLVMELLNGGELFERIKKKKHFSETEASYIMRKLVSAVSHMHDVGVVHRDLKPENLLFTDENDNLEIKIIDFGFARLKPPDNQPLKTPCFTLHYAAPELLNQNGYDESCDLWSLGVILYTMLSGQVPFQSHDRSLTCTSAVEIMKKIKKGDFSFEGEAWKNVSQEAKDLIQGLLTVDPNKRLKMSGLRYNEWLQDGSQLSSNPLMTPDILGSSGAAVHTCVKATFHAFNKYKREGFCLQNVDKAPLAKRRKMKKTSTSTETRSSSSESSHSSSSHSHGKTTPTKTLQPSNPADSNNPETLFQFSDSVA

[11] = target: Glycogen synthase kinase-3 (Homo sapiens) (UniProt P49840+P49841); assay: Residual activity of GSK3 at 10 uM in presence of 100 uM ATP relative to control; format: protein assay
Sequence of Glycogen synthase kinase-3 (Homo sapiens) (P49840 whole entry, looked up): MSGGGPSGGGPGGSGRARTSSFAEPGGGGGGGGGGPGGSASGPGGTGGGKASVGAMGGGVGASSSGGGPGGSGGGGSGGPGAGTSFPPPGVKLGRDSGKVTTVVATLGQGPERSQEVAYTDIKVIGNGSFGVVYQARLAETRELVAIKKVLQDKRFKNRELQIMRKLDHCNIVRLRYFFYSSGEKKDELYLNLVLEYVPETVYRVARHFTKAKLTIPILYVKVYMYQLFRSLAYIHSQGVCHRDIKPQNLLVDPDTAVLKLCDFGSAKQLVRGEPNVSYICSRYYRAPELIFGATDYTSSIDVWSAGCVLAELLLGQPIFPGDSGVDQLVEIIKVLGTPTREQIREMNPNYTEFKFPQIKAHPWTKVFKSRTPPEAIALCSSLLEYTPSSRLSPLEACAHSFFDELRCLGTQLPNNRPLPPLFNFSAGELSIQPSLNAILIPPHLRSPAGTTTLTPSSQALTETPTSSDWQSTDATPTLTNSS
Sequence of Glycogen synthase kinase-3 (Homo sapiens) (P49841 whole entry, looked up): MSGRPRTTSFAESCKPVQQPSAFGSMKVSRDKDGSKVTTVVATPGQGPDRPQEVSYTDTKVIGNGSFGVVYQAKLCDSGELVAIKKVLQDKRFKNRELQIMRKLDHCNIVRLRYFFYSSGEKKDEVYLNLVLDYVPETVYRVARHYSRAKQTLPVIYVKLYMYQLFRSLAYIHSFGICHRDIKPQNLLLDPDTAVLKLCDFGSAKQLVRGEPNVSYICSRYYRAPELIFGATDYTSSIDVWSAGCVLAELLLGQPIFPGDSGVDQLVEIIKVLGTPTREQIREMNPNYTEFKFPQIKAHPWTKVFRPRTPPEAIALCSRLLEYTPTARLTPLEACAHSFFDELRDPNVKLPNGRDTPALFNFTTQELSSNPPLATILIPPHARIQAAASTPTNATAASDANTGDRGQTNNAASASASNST

T2 sequence (P67870 whole entry): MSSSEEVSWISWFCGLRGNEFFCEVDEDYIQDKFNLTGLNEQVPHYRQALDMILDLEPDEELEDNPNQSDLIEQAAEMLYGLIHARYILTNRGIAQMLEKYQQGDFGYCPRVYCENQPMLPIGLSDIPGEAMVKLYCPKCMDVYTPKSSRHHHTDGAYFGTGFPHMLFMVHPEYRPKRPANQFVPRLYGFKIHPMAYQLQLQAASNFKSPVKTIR
T2 sequence (P68400 whole entry): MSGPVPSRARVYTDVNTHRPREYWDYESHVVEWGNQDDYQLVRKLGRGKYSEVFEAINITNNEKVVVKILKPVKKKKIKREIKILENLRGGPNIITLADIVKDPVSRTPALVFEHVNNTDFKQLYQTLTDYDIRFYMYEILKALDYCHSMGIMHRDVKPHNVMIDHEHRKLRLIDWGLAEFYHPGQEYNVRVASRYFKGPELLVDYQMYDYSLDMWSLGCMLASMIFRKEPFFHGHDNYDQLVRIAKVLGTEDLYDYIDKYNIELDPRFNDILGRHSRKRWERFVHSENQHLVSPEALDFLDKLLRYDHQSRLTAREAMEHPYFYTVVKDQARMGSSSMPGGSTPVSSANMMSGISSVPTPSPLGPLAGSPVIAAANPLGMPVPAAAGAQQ
T2 sequence (P19784 whole entry): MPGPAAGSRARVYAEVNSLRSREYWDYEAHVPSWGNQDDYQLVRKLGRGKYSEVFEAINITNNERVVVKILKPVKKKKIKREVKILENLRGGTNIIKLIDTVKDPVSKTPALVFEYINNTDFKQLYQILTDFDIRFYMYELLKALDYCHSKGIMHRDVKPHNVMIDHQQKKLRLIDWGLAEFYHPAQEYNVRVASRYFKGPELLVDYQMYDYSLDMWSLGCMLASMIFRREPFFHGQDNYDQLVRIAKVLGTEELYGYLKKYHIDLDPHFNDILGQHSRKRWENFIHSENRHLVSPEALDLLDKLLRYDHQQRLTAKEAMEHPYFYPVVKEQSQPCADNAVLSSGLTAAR
Sequence of Cyclin-dependent kinase 5 (Homo sapiens) (Q00535 whole entry, looked up): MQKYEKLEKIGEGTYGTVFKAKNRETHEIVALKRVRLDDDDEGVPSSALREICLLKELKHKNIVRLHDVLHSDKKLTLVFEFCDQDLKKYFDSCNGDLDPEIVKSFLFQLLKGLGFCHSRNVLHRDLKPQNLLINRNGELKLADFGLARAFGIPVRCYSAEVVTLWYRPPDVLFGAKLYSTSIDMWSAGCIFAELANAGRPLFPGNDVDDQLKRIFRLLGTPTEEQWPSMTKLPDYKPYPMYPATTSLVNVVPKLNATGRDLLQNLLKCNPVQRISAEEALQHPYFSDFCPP

Row | SMILES | Activity [1] [%] | further results
1 | Cc1cc(C)c2ncc(C(=O)O)c(O)c2c1 | 63 | 
2 | O=C(O)c1cnc2cc(Cl)cc(Cl)c2c1O | 70 | 
3 | O=C(O)c1cnc2c(Cl)cc(Cl)c(Cl)c2c1O | 2.6 | Activity [2]: > 50%; IC50 (Casein kinase II [3]): 300 nM; Activity [4]: 11%; Activity [5]: 87%; Activity [6]: 74%; Activity [7]: 35%; Activity [8]: 85%; Ki (Casein kinase II [9]): 60 nM; Activity [10]: 71%; Activity [11]: > 50%
4 | CN(C)c1ccc2ncc(C(=O)O)c(O)c2c1 | 75 | 
5 | COc1cc(OC)c2ncc(C(=O)O)c(O)c2c1 | 99 | 
6 | Cc1ccc2c(c1)c(=O)c(C(=O)O)cn2C | 100 | 
7 | O=C(O)c1cnc2ccc(Br)cc2c1O | 76 | 
8 | O=C(O)c1cnc2c(ccc3ccccc32)c1O | 4.5 | Activity [2]: > 50%; IC50 (Casein kinase II [3]): 1000 nM; Activity [4]: 25%; Activity [5]: 80%; Activity [6]: 81%; Activity [7]: 85%; Activity [8]: 78%; Ki (Casein kinase II [9]): 280 nM; Activity [10]: 89%; Activity [11]: > 50%
9 | CC1COc2c(F)c(F)cc3c(=O)c(C(=O)O)cn1c23 (stereo not given) | 88 | 
10 | Cn1cc(C(=O)O)c(=O)c2ccccc21 | 106 | 
11 | O=C(O)c1c[nH]c2c(Cl)c(Cl)ccc2c1=O |  | IC50 (Casein kinase II [3]): 800 nM
12 | O=C(O)c1cnc2ccc(I)cc2c1O | 85 | 
13 | Cc1ccc2c(O)c(C(=O)O)cnc2c1C | 56 | IC50 (Casein kinase II [3]): ≥ 33000 nM
14 | Cc1ccc2ncc(C(=O)O)c(O)c2c1 | 100 | 
15 | CCCOc1ccc2ncc(C(=O)O)c(O)c2c1 | 80 | 
16 | O=C(O)c1cnc2ccc(F)cc2c1O | 72 | 
17 | CC1COc2c(N3CCN(C)CC3)c(F)cc3c(=O)c(C(=O)O)cn1c23 (stereo not given) | 100 | 
18 | O=C(O)c1cnc2c(Cl)cc(Cl)cc2c1O | 64 | 
19 | O=C(O)c1cnc2c(Cl)c(Cl)ccc2c1O | 12.5 | 
20 | O=C(O)c1cnc2cc(C(F)(F)F)ccc2c1O | 78 | 
21 | CC(=O)c1ccc2ncc(C(=O)O)c(O)c2c1 | 100 | 
22 | O=C(O)c1cnc2ccc(Oc3ccccc3)cc2c1O | 89 | 
23 | CCOc1ccc2ncc(C(=O)O)c(O)c2c1 | 107 | 
24 | Cc1cc(C)c2c(c1)c(=O)c(C(=O)O)cn2C | 102 | 
25 | Cc1ccc(C)c2c(O)c(C(=O)O)cnc12 | 32 | 
26 | O=C(O)c1cnc2ccc(Cl)cc2c1O | 75 | 
27 | Cc1c(Cl)ccc2c(O)c(C(=O)O)cnc12 | 15 | IC50 (Casein kinase II [3]): 2000 nM
28 | CCCCc1ccc2ncc(C(=O)O)c(O)c2c1 | 87 | 
29 | O=C(O)c1cnc2cc3c(cc2c1O)OCCO3 | 81 | 
30 | COc1ccc2ncc(C(=O)O)c(O)c2c1 | 101 | 

More lines, main results first:

Row | Activity [1] [%] | SMILES | further results
31 | 93 | CC(C)Oc1cccc2c(O)c(C(=O)O)cnc12 | 
32 | 95 | CC(C)c1cccc2c(O)c(C(=O)O)cnc12 | 
33 | 42 | O=C(O)c1cnc2c(Br)cccc2c1O | 
34 | 92 | COc1cccc2c(O)c(C(=O)O)cnc12 | 
35 | 103 | CCOc1cccc2c(O)c(C(=O)O)cnc12 | 
36 | 74 | Cc1cccc2c(O)c(C(=O)O)cnc12 | 
37 | 74 | O=C(O)c1ccc2c(O)c(C(=O)O)cnc2c1 | 
38 | 70 | O=C(O)c1cnc2c(F)cccc2c1O | 
39 | 37 | O=C(O)c1cnc2c(Cl)cccc2c1O | 
40 | 86 | CCc1cccc2c(O)c(C(=O)O)cnc12 | 
41 | 103 | O=C(O)c1cnc2ccccc2c1O | 
42 | 91 | O=C(O)c1ccc2ncc(C(=O)O)c(O)c2c1 | 
43 | 73 | O=C(O)c1cnc2c(C(=O)O)cccc2c1O | 

Reference: ChEMBL document CHEMBL1137306, “Evaluation of 3-carboxy-4(1H)-quinolones as inhibitors of human protein kinase CK2” (J Med Chem, 2006)
